{"data": "Results from different studies", "BCHE": "Cholinesterase (BCHE, Equus caballus, UniProt P81908)", "MAP2K3": "Dual specificity mitogen-activated protein kinase kinase 3 (MAP2K3, Homo sapiens, UniProt P46734)", "note": "Each line is one published result; the experiments were not run side by side."}
{"Compound": "COc1cc2c(cc1OC)C(=O)N(CCc1c[nH]c3ccccc13)C2", "target": "BCHE", "effect on": "enzyme activity", "mode": "inhibitor", "method": "Ellman", "concentration": "1 µM", "measurement": "inhibition", "result": "0.7%"}
{"Compound": "CCN(CC)CCCC[C@H](NC(=O)[C@H](CC(C)C)NC(=O)[C@H](C)NC(=O)[C@H](Cc1ccccc1)NC(=O)c1ccc(C(C)(C)C)cc1)C(=O)N[C@@H](CO)C(=O)OC", "target": "Peregrin, bromodomain (BRPF1, Homo sapiens, UniProt P55201)", "effect on": "thermal stability", "method": "DSF", "concentration": "25 µM", "measurement": "ΔTm", "result": "0.47 °C"}
{"Compound": "Cn1cc(-c2cccc(N3CCc4c(sc5c4CC(C)(C)C5)C3=O)c2CO)cc(Nc2ccncn2)c1=O", "target": "MAP2K3", "effect on": "enzyme activity", "mode": "inhibitor", "concentration": "1 µM", "measurement": "inhibition", "result": "2%"}
{"Compound": "O=P(O)(O)O[C@H]1O[C@H](CO)[C@@H](O)[C@H](O)[C@H]1O", "target": "Glycogen phosphorylase, muscle form (PYGM, Oryctolagus cuniculus, UniProt P00489)", "effect on": "enzyme activity", "mode": "substrate", "measurement": "Km", "result": "920 µM"}
{"Compound": "Nc1ccc(-c2ccccc2)c(-c2nc3ccccc3s2)c1", "target": "Prostaglandin G/H synthase 1 (PTGS1, Ovis aries, UniProt P05979)", "effect on": "enzyme activity", "mode": "inhibitor", "method": "absorbance", "concentration": "10 µM", "measurement": "inhibition", "result": "59.1%"}
{"Compound": "Nc1ncc(-c2nc(N3CCOCC3)nc(N3CCOCC3)n2)c(C(F)F)n1", "target": "MAP2K3", "effect on": "binding", "method": "competition with immobilised ligand", "concentration": "10 µM", "measurement": "remaining binding", "result": "78%"}
{"Compound": "COc1cc2c(cc1OC)C(=O)N(Cc1ccccn1)C2", "target": "BCHE", "effect on": "enzyme activity", "mode": "inhibitor", "method": "Ellman", "concentration": "1 µM", "measurement": "inhibition", "result": "-8.8%"}
{"Compound": "C[C@]12CC[C@@H]3c4ccc(OC(=O)N(CCCl)CCCl)cc4CC[C@H]3[C@@H]1CC[C@@H]2OP(=O)(O)O", "target": "Tyrosine-protein phosphatase non-receptor type 11 (PTPN11, Homo sapiens, UniProt Q06124)", "effect on": "binding", "method": "SPR", "measurement": "koff", "result": "0.02 s⁻¹"}
{"Compound": "Cc1nn(C)cc1-c1nc2c(N3CCN(Cc4ccc(Cl)cc4)CC3)c(Cl)cnc2[nH]1", "target": "MAP2K3", "effect on": "binding", "method": "competition with immobilised ligand", "concentration": "1 µM", "measurement": "remaining binding", "result": "100%"}
{"Compound": "COc1cc2c(cc1OC)C(=O)N(CC1CCNCC1)C2", "target": "BCHE", "effect on": "enzyme activity", "mode": "inhibitor", "method": "Ellman", "concentration": "1 µM", "measurement": "inhibition", "result": "6.8%"}
{"Compound": "COc1ncccc1-c1cnn2ccc(N3CCN(C(=O)OC(C)C)CC3)nc12", "target": "SRSF protein kinase 2 (SRPK2, Homo sapiens, UniProt P78362)", "effect on": "binding", "method": "competition with immobilised ligand", "concentration": "1 µM", "measurement": "remaining binding", "result": "28%"}
{"Compound": "COc1cccc(CN2CCC(CN3Cc4cc(OC)c(OC)cc4C3=O)CC2)n1", "target": "BCHE", "effect on": "enzyme activity", "mode": "inhibitor", "method": "Ellman", "concentration": "1 µM", "measurement": "inhibition", "result": "-2%"}
{"Compound": "C#Cc1n[nH]c2c(-c3cn([C@@H](C)c4ccccn4)c(=O)[nH]c3=O)cc(F)cc12", "target": "BDNF/NT-3 growth factors receptor (NTRK2, Homo sapiens, UniProt Q16620)", "effect on": "enzyme activity", "mode": "inhibitor", "concentration": "0.1 µM", "measurement": "inhibition", "result": "3.7%"}
